This passage reports inhibition and Ki results from ChEMBL document CHEMBL3085721, “Nonhydrolyzable ATP analogues as selective inhibitors of human NPP1: a combined computational/experimental study” (J Med Chem, 2013).

Assay [1] concerns the target T1, Ectonucleotide pyrophosphatase/phosphodiesterase family member 1 (Homo sapiens) (UniProt P22413).
T1 sequence (whole entry): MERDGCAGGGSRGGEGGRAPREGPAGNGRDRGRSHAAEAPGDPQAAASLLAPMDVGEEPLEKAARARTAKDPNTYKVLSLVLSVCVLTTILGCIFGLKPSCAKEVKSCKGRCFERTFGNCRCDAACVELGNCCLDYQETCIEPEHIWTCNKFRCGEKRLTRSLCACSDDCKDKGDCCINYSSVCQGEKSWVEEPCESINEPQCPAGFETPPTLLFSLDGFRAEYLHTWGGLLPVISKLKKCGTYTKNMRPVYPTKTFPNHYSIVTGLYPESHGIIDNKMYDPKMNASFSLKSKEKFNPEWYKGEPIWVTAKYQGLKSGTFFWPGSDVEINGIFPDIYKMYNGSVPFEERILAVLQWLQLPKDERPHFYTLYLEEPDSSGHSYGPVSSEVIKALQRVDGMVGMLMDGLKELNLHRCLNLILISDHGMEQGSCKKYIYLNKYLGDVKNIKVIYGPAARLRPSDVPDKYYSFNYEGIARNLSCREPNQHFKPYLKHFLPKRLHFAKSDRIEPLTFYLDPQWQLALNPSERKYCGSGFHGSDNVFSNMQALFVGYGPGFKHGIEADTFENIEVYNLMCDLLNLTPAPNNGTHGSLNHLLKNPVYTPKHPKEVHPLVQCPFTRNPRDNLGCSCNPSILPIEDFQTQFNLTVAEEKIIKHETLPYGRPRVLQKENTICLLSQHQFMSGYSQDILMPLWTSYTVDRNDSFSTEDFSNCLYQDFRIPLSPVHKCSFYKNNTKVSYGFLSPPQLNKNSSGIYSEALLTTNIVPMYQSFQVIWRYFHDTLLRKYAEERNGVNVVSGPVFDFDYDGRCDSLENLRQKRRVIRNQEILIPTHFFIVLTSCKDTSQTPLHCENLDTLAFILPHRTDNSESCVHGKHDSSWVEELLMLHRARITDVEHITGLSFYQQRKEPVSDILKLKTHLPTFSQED
Nature of the assay: Competitive inhibition of human NPP1 expressed in COS7 cells assessed as production of p-nitrophenol using pnp-TMP as the substrate preincubated at 25 to 100 uM for 3 mins before substrate addition measured after 15 mins by Dixon/Cornish Bowden method. The conditions noted are these: COS-7. The assay is classed as cell-based. The method, boiled down:
(§1)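 Crude protein extract from COS-7 cells transiently transfected with human NPP1 (sonicated, debris cleared at 300g), preincubated 3 min at 37 °C with inhibitor (0, 25, 50, 100 μM) in 1 mM CaCl2, 140 mM NaCl, 5 mM KCl, 50 mM Tris pH 8.5. pnp-TMP (25, 50, 100 μM) added; p-nitrophenol read at 410 nm after 15 min. Ki,app and inhibition type from Dixon and Cornish-Bowden plots, three independent experiments.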

Assay [2] addresses T2, Ectonucleoside triphosphate diphosphohydrolase 8 (Homo sapiens) (UniProt Q5MY95).
T2 sequence (whole entry): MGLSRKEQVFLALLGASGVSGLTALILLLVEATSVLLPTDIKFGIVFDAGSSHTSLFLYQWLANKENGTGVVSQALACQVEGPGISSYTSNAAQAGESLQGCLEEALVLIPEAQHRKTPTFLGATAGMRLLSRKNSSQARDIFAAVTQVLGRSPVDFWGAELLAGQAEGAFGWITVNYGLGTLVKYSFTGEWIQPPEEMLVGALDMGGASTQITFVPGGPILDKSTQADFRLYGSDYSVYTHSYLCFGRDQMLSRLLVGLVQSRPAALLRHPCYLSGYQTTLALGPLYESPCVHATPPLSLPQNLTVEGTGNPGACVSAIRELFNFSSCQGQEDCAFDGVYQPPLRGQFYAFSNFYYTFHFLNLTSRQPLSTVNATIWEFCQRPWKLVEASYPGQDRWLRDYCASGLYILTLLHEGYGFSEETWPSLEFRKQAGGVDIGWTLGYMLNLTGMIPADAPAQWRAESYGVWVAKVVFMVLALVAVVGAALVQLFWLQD
The assay is described as follows: Inhibition of human NTPDase8 assessed as amount of inorganic phosphate released using ATP as the substrate preincubated at 100 uM for 3 mins before substrate addition after 15 mins by malachite green reagent method. The method, boiled down: (§2)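 Crude extracts of COS-7 cells transiently transfected with human NTPDase1, -2, -3 or -8, preincubated 3 min at 37 °C in Tris-Ringer medium pH 7.4 with analogue (final 100 μM). Started with 100 μM ATP, stopped after 15 min with malachite green; released Pi read at 630 nm. ATP alone set as 100%. Mean ± SD of 3−6 experiments in triplicate.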

Assay [3] addresses T3, Ectonucleoside triphosphate diphosphohydrolase 3 (Homo sapiens) (UniProt O75355).
T3 sequence (whole entry): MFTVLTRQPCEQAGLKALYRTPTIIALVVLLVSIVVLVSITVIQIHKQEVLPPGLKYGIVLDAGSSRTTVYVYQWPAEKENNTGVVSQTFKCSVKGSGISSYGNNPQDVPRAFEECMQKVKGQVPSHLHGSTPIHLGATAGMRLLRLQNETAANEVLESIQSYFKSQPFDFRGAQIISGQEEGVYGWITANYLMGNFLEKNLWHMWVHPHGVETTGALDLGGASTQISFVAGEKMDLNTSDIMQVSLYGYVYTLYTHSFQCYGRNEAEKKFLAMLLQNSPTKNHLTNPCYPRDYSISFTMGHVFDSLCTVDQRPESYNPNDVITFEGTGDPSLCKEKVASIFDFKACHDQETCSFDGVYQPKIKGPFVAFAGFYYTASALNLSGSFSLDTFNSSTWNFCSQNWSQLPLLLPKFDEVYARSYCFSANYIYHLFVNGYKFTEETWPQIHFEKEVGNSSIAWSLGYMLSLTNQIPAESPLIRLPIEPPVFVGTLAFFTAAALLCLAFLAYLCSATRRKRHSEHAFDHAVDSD
Nature of the assay: Inhibition of human NTPDase3 assessed as amount of inorganic phosphate released using ATP as the substrate preincubated at 100 uM for 3 mins before substrate addition after 15 mins by malachite green reagent method. The method, boiled down:
as §2

For assay [4], the target named is T4, Ectonucleoside triphosphate diphosphohydrolase 1 (Homo sapiens) (UniProt P49961).
T4 sequence (whole entry): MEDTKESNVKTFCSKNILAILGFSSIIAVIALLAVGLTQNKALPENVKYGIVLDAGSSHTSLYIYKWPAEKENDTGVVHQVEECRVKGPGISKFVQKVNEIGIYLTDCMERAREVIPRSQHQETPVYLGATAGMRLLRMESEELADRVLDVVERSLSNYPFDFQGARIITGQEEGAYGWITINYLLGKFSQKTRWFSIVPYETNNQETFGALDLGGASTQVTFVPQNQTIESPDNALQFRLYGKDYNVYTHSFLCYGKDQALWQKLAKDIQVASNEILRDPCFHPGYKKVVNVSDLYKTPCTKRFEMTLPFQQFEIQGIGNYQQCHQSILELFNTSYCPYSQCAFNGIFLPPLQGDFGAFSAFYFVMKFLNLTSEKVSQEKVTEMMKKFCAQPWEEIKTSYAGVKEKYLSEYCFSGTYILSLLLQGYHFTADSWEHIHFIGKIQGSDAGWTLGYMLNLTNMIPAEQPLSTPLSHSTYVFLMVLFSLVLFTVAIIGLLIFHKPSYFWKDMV
Nature of the assay: Inhibition of human NTPDase1 assessed as amount of inorganic phosphate released using ATP as the substrate preincubated at 100 uM for 3 mins before substrate addition after 15 mins by malachite green reagent method. Put shortly: as §2

Assay [5] deals with T1, Ectonucleotide pyrophosphatase/phosphodiesterase family member 1 (Homo sapiens). The assay is described as follows: Inhibition of human NPP1 expressed in COS7 cells assessed as production of p-nitrophenol using pnp-TMP as the substrate preincubated at 100 uM for 3 mins before substrate addition measured after 15 mins […]. It is filed as cell-based. The conditions noted are these: COS-7. The method, boiled down:
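Crude extracts of COS-7 cells transiently transfected with human NPP1 or NPP3, preincubated 3 min at 37 °C in 1 mM CaCl2, 140 mM NaCl, 5 mM KCl, 50 mM Tris pH 8.5 with analogue at 100 μM. Reaction started with 100 μM pnp-TMP; p-nitrophenol at 410 nm after 15 min. Activity without analogue set as 100%. Mean ± SD of 3−6 experiments in triplicate.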

In assay [6] the target is T5, Ectonucleotide pyrophosphatase/phosphodiesterase family member 1 (Homo sapiens, UniProt P22413).
T5 sequence (P22413 whole entry): T1 sequence (whole entry)
Nature of the assay: Mixed type inhibition of human NPP1 expressed in COS7 cells assessed as production of p-nitrophenol using pnp-TMP as the substrate preincubated for 3 mins before substrate addition measured after 15 mins by Dixon/Cornish Bowden method. The conditions noted are these: read-out: Ki(app). The assay is classed as cell-based, COS-7. Put shortly:
as §1

The target of assay [7] is T6, Ectonucleotide pyrophosphatase/phosphodiesterase family member 3 (Homo sapiens) (UniProt O14638).
T6 sequence (whole entry): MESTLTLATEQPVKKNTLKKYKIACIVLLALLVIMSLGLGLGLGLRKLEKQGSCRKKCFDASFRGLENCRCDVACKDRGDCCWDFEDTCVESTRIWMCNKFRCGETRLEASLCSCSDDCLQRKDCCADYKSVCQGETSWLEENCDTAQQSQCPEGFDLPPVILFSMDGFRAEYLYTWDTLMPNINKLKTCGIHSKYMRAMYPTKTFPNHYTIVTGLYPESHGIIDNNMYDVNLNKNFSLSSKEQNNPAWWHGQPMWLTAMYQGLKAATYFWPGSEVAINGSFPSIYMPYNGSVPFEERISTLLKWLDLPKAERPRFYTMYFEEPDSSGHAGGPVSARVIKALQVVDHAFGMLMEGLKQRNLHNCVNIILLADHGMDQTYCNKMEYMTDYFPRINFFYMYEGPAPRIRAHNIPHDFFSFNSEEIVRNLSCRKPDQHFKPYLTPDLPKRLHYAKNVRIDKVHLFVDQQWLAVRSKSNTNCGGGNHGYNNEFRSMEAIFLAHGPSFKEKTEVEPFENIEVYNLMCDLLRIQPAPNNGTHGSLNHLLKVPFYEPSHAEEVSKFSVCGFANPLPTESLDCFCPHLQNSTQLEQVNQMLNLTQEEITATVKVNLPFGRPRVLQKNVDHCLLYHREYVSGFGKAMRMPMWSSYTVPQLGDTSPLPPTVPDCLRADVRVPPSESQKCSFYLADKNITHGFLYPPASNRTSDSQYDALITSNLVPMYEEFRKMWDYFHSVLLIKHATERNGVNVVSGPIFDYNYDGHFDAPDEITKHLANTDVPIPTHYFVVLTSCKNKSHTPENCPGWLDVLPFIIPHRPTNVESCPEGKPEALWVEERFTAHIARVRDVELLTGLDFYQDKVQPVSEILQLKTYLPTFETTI
Nature of the assay: Inhibition of NPP3 in human HTB-85 cells assessed as production of p-nitrophenol using pnp-TMP at 100 uM measured after 20 mins by spectrophotometry. The assay is classed as cell-based. The method, boiled down: (§3)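 Intact osteocarcinoma HTB85 (SaOS-2) cells in 24-well plates, 0.5 mL incubation mixture, analogue and pnp-TMP each at 100 μM. After 20 min an aliquot was read for p-nitrophenol at 410 nm. Substrate alone set as 100%. Mean ± SD of three experiments in triplicate.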

Assay [8] addresses T1, Ectonucleotide pyrophosphatase/phosphodiesterase family member 1 (Homo sapiens). The assay is described as follows: Inhibition of NPP1 in human HTB-85 cells assessed as production of p-nitrophenol using pnp-TMP at 100 uM measured after 20 mins by spectrophotometry. The assay is classed as cell-based. The method, boiled down: as §3

Activity calls are given as the source filed them. The rule behind the calls is not given here.

By inhibition is commonly meant how much of the control response was suppressed. As for `B[P@@](=O)(OC[C@H]1O[C@@H](n2cnc3c(N)ncnc32)[C@H](O)[C@@H]1O)OP(=O)(O)C(Cl)(Cl)P(=O)(O)O`, the inhibition result in assay [1] was “Active”. Moreover, the inhibition in assay [2] came out at 30%; in assay [3], 50%; in assay [4], 50%; in assay [5] it was 90%. Also, the Ki in assay [6] was determined as 18 µM.
On to `CSc1nc(N)c2ncn([C@@H]3O[C@H](COP(=O)(O)OP(=O)(O)C(F)(F)P(=O)(O)O)[C@@H](O)[C@H]3O)c2n1`, for which the inhibition result in assay [1] was “Active”. Moreover, the inhibition turned out to be 41% in assay [7], 41% in assay [8] and 90% in assay [5]. Also, in assay [6], the Ki was found to be 37 µM.
